How the values were obtained:
[1] = target: Receptor-type tyrosine-protein phosphatase F (Homo sapiens) (UniProt P10586); assay: Inhibitory activity against phosphatase (LAR) at a concentration of 100 uM
How it was run: (§1)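 Purified recombinant human enzyme constructs; PTP1B is a C-terminally truncated soluble form, tested alongside LAR and SHP-2. Activity is read as the initial rate of p-nitrophenyl phosphate (pNPP) hydrolysis and reported as percent inhibition. PTP1B is tested at 100, 10 and 1 µM, or 10 and 1 µM in the salicylate series; LAR and SHP-2 at 100 µM.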

[2] = target: T1, Tyrosine-protein phosphatase non-receptor type 1 (Homo sapiens) (UniProt P18031); assay: Inhibitory activity against human protein tyrosine phosphatase 1B (PTP1B) at a concentration of 10 uM; how it was run: as §1
T1 sequence (whole entry): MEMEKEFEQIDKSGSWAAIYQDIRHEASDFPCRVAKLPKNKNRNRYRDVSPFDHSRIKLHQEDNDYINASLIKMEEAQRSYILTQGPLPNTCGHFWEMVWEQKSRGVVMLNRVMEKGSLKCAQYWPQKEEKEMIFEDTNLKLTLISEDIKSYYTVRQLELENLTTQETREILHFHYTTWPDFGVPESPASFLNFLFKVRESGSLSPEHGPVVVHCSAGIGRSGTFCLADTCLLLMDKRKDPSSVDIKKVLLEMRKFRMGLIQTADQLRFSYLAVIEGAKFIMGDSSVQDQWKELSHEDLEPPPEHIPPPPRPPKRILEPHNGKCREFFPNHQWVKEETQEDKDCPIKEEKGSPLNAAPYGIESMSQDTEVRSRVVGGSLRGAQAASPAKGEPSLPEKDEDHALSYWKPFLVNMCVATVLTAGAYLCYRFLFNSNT

[3] = Uptake of 2-DOG (2-deoxyglucose) into L6 myocytes in the presence of half-maximal concentration of insulin at 100 uM; assay type: functional, Rattus norvegicus
How it was run: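 L6 myotubes are exposed to compound at 100 µM with 10 nM insulin, a dose eliciting about 50% of maximal uptake. The initial rate of 2-[3H]deoxyglucose uptake is measured, with L-[14C]glucose marking extracellular space, and normalized to recovered lysate protein. Net insulin-dependent transport with inhibitor is expressed as a percent of that without inhibitor.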

[4] = target: T1, Tyrosine-protein phosphatase non-receptor type 1 (Homo sapiens); assay: Inhibitory activity against human protein tyrosine phosphatase 1B (PTP1B) at a concentration of 100 uM; how it was run: as §1
[5] = target: T2, Tyrosine-protein phosphatase non-receptor type 11 (Homo sapiens) (UniProt Q06124); assay: Inhibition of recombinant human phosphatase (SHP-2) at a concentration of 100 uM; how it was run: as §1
T2 sequence (whole entry): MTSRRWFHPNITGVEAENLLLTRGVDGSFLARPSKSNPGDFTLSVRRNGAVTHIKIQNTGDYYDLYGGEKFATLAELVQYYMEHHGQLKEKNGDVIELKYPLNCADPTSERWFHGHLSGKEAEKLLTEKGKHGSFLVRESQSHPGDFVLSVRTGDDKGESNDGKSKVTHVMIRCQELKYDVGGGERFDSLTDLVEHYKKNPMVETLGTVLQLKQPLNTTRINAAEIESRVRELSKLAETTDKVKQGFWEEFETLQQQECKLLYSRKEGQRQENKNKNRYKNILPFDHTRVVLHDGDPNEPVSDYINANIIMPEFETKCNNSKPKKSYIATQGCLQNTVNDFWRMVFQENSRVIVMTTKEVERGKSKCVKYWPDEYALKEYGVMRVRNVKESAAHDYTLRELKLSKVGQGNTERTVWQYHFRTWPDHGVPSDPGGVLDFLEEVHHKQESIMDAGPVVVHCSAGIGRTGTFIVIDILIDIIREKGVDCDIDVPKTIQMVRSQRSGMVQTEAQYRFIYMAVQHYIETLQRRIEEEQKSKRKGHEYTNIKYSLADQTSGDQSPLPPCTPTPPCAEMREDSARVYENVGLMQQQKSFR

[6] = target: T1, Tyrosine-protein phosphatase non-receptor type 1 (Homo sapiens); assay: Inhibitory activity against human protein tyrosine phosphatase 1B (PTP1B) at a concentration of 1 uM; how it was run: as §1

Chain of Receptor-type tyrosine-protein phosphatase F (Homo sapiens) (P10586 whole entry, the tested form may be a part): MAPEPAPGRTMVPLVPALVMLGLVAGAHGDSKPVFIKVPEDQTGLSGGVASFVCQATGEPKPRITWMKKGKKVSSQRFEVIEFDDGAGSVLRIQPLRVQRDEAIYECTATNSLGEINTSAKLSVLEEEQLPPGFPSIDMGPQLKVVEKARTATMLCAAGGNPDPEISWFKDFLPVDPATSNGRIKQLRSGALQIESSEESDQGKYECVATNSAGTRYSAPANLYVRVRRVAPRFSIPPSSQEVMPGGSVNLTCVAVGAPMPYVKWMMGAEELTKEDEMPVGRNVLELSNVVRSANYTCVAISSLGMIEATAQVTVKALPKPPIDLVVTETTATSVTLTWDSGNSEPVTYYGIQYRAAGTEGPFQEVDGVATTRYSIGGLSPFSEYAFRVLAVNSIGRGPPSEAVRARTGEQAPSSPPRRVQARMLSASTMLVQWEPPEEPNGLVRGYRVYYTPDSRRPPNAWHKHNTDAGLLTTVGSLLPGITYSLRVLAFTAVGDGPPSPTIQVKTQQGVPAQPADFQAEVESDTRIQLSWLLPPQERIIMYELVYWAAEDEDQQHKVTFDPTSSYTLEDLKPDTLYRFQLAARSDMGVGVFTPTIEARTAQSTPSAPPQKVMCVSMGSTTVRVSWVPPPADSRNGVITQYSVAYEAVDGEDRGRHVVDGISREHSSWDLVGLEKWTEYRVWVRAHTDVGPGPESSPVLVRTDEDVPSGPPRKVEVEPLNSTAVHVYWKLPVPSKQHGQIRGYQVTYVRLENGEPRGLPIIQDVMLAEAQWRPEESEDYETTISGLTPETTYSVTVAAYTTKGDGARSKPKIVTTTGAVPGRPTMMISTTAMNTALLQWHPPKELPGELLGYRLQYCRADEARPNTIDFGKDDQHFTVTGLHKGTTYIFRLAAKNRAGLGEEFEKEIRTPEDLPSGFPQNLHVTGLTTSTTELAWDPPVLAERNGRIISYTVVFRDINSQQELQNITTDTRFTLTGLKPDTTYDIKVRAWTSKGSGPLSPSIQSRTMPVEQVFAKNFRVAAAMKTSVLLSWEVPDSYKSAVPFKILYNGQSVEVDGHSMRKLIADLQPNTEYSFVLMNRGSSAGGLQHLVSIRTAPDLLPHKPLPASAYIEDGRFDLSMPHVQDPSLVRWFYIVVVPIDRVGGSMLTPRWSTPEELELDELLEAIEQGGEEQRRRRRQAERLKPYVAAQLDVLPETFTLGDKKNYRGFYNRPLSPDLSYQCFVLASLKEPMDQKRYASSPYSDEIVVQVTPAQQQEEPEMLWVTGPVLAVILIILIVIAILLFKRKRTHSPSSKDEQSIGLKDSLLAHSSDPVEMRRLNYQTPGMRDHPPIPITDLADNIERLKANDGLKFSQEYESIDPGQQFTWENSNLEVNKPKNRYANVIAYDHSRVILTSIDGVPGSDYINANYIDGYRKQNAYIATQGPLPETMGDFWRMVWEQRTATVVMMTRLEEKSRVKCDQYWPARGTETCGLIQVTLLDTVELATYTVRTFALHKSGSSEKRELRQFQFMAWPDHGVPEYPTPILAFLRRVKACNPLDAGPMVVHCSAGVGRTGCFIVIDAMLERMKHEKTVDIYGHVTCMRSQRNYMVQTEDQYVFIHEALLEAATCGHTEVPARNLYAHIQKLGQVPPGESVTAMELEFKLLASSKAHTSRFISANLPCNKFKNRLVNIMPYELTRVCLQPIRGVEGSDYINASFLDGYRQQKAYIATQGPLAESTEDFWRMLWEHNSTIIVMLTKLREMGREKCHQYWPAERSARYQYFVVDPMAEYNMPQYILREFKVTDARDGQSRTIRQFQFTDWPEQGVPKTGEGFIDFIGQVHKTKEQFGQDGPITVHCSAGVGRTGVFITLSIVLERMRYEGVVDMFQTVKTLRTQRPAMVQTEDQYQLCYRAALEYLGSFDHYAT

SMILES	inhibition [1]	inhibition [2]	inhibition [4]	inhibition [5]	inhibition [6]	Control Uptake [3]
CCCCCNC(=O)[C@H](Cc1ccc(OC(C(=O)O)C(=O)O)cc1)NC(=O)[C@H](Cc1ccccc1)NC(=O)CCNC(=O)OC(C)(C)C	2%	62%	93%	8%	14%	87%
CCCCCNC(=O)[C@H](Cc1ccc(OC(C(=O)O)C(=O)O)cc1)NC(=O)[C@H](CC[S+](C)[O-])NC(=O)OC(C)(C)C (stereo partly drawn)	0%	21%	67%	6%	7%	70%
CCCCCNC(=O)[C@H](Cc1ccc(OC(C(=O)O)C(=O)O)cc1)NC(=O)[C@H](Cc1cccc2ccccc12)NC(=O)OC(C)(C)C	34%	33%	86%	8%	3%	84%
CCCCCNC(=O)[C@H](Cc1ccc(OC(C(=O)O)C(=O)O)cc1)NC(=O)[C@H](CC(C)C)NC(=O)OC(C)(C)C	3%	24%	76%	5%	4%	84%
CCCCCNC(=O)[C@H](Cc1ccc(OC(C(=O)O)C(=O)O)cc1)NC(=O)[C@H](Cc1ccccc1)NC(=O)NC(C)(C)C	21%	40%	86%	6%	9%	93%
CCCCCNC(=O)[C@H](Cc1ccc(OC(C(=O)O)C(=O)O)cc1)NC(=O)[C@H](CC(N)=O)NC(=O)OC(C)(C)C	0%	40%	85%	8%	9%	110%
CCCCCNC(=O)[C@H](Cc1ccc(OC(C(=O)O)C(=O)O)cc1)NC(=O)[C@H](COCc1ccccc1)NC(=O)OC(C)(C)C	3%	19%	71%	0%	3%	79%

More lines, main results first:

inhibition [1]	inhibition [2]	inhibition [4]	inhibition [5]	inhibition [6]	SMILES	Control Uptake [3]
18%	44%	89%	9%	10%	CCCCCNC(=O)[C@H](Cc1ccc(OC(C(=O)O)C(=O)O)cc1)NC(=O)[C@H](Cc1c[nH]c2ccccc12)NC(=O)OC(C)(C)C	92%
4%	29%	90%	3%	3%	CCCCCNC(=O)[C@H](Cc1ccc(OC(C(=O)O)C(=O)O)cc1)NC(=O)[C@H](Cc1ccc2ccccc2c1)NC(=O)OC(C)(C)C	62%
0%	50%	90%	5%	10%	CCCCCNC(=O)[C@H](Cc1ccc(OC(C(=O)O)C(=O)O)cc1)NC(=O)[C@H](Cc1ccc(O)cc1)NC(=O)OC(C)(C)C	96%
0%	16%	83%	0%	3%	CCCCCNC(=O)[C@H](Cc1ccc(OC(C(=O)O)C(=O)O)cc1)NC(=O)[C@H](CSCc1ccccc1)NC(=O)OC(C)(C)C	89%
6%	65%	94%	11%	19%	CCCCCNC(=O)[C@H](Cc1ccc(OC(C(=O)O)C(=O)O)cc1)NC(=O)[C@H](Cc1ccccc1)NC(=O)CCOC	104%
0%	54%	92%	14%	12%	CCCCCNC(=O)[C@H](Cc1ccc(OC(C(=O)O)C(=O)O)cc1)NC(=O)[C@H](Cc1ccccc1)NC(=O)CCN(CC)CC	89%

Reference: ChEMBL document CHEMBL1136635, “Modification of the N-terminus of peptidomimetic protein tyrosine phosphatase 1B (PTP1B) inhibitors: identification of analogues with cellular activity” (Bioorg Med Chem Lett, 2003)
